These results are taken from ChEMBL document CHEMBL4725411, “A Phosphoramidate Strategy Enables Membrane Permeability of a Non-nucleotide Inhibitor of the Prolyl Isomerase Pin1” (ACS Med Chem Lett, 2020).

The source made the active and inactive calls. The calls are words filed in the database; no cut-off is given here. A value given as a limit tells only on which side of the number the result lay.

Data set [1] in a line: Prodrug conversion in cell free extract. The data set is classed as ADME. In outline: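 Cell-free control run in medium without cells, then ethyl acetate extraction and UPLC-MS for the intermediate and the free phosphate.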
The target of data set [2] is Peptidyl-prolyl cis-trans isomerase NIMA-interacting 1 (Homo sapiens, UniProt Q13526). In words: Displacement of FITC-WFYpSPFLE from human Pin1 (45-163) catalytic domain by fluorescence polarization assay. For orientation: In fluorescence polarisation assays a small probe gives low polarisation when free and higher when bound to something large.
The nature of data set [3]: Prodrug conversion in human MDA-MB-231 cells assessed as increase in Pin1 level at 5 uM in presence of 100 uM TrpGc Hint1 inhibitor. The data set is classed as ADME, cell-based. The settings on record: mda-mb-231, 5 µM. Put shortly:
(§1)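 MDA-MB-231 cells treated over a dose series for 72 h (longer than 24 h), with or without the Hint1 inhibitor TrpGc at 100 μM. Pin1 abundance at normal temperature used as the read-out.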

Data set [4] is described as follows: Prodrug release in human K562 cells assessed as 1R-phosphate binding to Pin1 at 25 uM after 5 hrs by Western blot based cellular thermal shift assay. The following applies: k562, 5 h. The format is ADME, cell-based. In outline:
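K562 cells exposed to prodrug at 25 μM or 0.25% DMSO for 5 h, then heated across 38–60 °C and lysed. Soluble Pin1 measured by Western blot. Three independent experiments, error as SEM.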

Data set [5] relates to PC-3. The data set is described as follows: Inhibition of colony formation in human PC-3 cells. The data set is classed as functional, cell-based. Put shortly: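 PC3 cells treated at low density, colony formation scored. Mean of triplicate experiments, error as SD.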
Data set [6] can be described thus: Prodrug conversion in human K562 cells assessed as cytosolic enzyme product of 1-R-phosphate after 5 hrs by UPLC-MS analysis. The format is ADME, cell-based. The settings on record: k562, 5 h. In outline: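 K562 cells exposed 5 h in serum-free medium, then washed extensively, centrifuged and extracted with ethyl acetate. Products quantified by UPLC-MS. DMSO solvent control subtracted as background. Average of duplicates with full range.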

The nature of data set [7]: Octanol/water partition coefficient, logP of compound. The format is physicochemical.
Data set [8] in a line: Prodrug release in human MDA-MB-231 cells assessed as 1R-phosphate binding to Pin1 at 25 uM at fixed temperature 48 degC by Western blot based assay. The data set is classed as ADME, cell-based. The following applies: mda-mb-231, 25 µM. Put shortly:
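MDA-MB-231 cells dosed at 25 μM or with 0.25% DMSO for 5 h, heated at a fixed 48 °C and lysed. Soluble Pin1 measured by Western blot in biological quadruplicates.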

Data set [9] concerns PC-3. The data set is described as follows: Antiproliferative activity in human PC-3 cells after 72 hrs by ATP-Glo assay. The format is functional, cell-based. In outline:
(§2)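 PC3 cells grown to higher confluence, compound exposure 72 h. Proliferation read by ATP-Glo luminescence or by MTT.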

A short description of data set [10]: Prodrug conversion in human MDA-MB-231 cells assessed as increase in Pin1 level mesured longer than 24 hrs. The data set is classed as ADME, cell-based. The following applies: mda-mb-231, 24 h. Put shortly:
as §1

Data set [11] relates to PC-3. The data set is described as follows: Antiproliferative activity in human PC-3 cells after 72 hrs by MTT assay. The data set is classed as functional, cell-based. Put shortly:
as §2

Chain of Peptidyl-prolyl cis-trans isomerase NIMA-interacting 1 (Q13526 whole entry, the tested form may be a part): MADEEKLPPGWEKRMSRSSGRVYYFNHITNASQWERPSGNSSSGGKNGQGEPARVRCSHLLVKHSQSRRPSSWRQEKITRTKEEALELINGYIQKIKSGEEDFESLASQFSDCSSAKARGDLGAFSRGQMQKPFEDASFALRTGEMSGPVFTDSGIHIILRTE

What is called IC50 is the concentration needed to halve the response being measured. A higher IC50 goes with weaker potency. As a reminder, the logP is the decadic logarithm of the partition coefficient of the neutral form, usually between octanol and water. A low value points to lower lipophilicity. As for `CCOC(=O)CNP(=O)(OC[C@@H](Cc1ccccc1)NC(=O)c1cc2ccccc2s1)Oc1ccccc1` (some centres undefined), the Drug metabolism entry in data set [1] is reported as “Metabolite_Notdetected”; in data set [3], “Metabolite_Notdetected”; in [4], “Metabolite_Detected”; in data set [6], “Metabolite_Detected”; in data set [8], “Metabolite_Detected”; in [10], “Metabolite_Detected”. In [2], this compound yielded an IC50 above 10 µM. Moreover, the inhibition result in [5] is “Active”. This compound showed a logP in data set [7] of 0.27. Besides, the outcome in data set [9] and in data set [11] was inactive.
Take `O=C(N[C@@H](COP(=O)(O)O)Cc1ccccc1)c1cc2ccccc2s1`: the lipophilicity (logP) in [7] was below -4.6.
In the case of `CCOC(=O)CNP(=O)(OC[C@H](Cc1ccccc1)NC(=O)c1cc2ccccc2s1)Oc1ccccc1` (some centres undefined), the IC50 in [2] was above 10 µM. Moreover, the inhibition entry in [5] is “inactive”.
